This note sets out measurements from ChEMBL document CHEMBL1133476, “Nitrosothiol esters of diclofenac: synthesis and pharmacological characterization as gastrointestinal-sparing prodrugs” (J Med Chem, 2000).

Data set [1] concerns Mus musculus. Kind of data set: Level of plasma diclofenac in mice after oral administration of 20 umol/kg of prodrug. Type of data set: ADME, organism-based. The note with it: in vivo. In outline:
(§1)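 Male CD-1 mice, fasted overnight (≈17 h), given 20 µmol/kg orally by gavage as a suspension in 0.5% methocel/5% or 50% PEG-400. Ketamine/xylazine anesthesia, then cardiac-puncture heparinized blood at 30, 60 and 120 min, a separate group per time point. Plasma diclofenac measured by HPLC with UV detection against authentic standard, meclofenamic acid internal standard.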

Data set [2] is filed under the species Rattus norvegicus. The data set can be described thus: Gastric toxicity was measured in rats. The class given is organism-based. The settings on record: in vivo. In outline: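 Male Sprague-Dawley rats (180-200 g), fasted 24 h with water ad libitum. Single gavage of 100 µmol/kg at 5 mL/kg in 0.5% methocel/5% or 50% PEG-400, 5-10 rats/group. Fasting continued for 18 h, then CO₂ euthanasia. Stomach lesions scored in mm; mean ± SEM.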

Data set [3] concerns Mus musculus. Kind of data set: Level of plasma diclofenac in mice after oral administration. The settings on record: in vivo. The class given is ADME, organism-based. In outline: as §1
The test system of data set [4] is Rattus norvegicus. The data set can be described thus: Antiinflammatory effect measured as % inhibition in carrageenan induced paw edema test in rat. The class given is functional. In outline:
(§2)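 Male Sprague-Dawley rats (200-250 g), fasted overnight (≈17 h) with water ad libitum. Dosed 100 µmol/kg by gavage at 5 mL/kg in 0.5% methocel/5% or 50% PEG-400, at least 5 rats/group. At 1 h, 50 µL of 1% carrageenan injected subplantar into the right […] paw. Paw volume read by water displacement at 0 and 3 h. Result is % inhibition of the volume increase; ratio relative to diclofenac at the same dose.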
In general terms: In the carrageenan paw model, swelling and tenderness develop within hours.

The species entered for data set [5] is Mus musculus. The data set can be described thus: Analgesic effect measured as % inhibition in PBQ-induced writhing test in mice. The class given is functional. On the set-up: concentration or dose not given beside the values. In outline: (§3)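 Male CD-1 mice (20-25 g), fasted overnight (≈17 h) with water ad libitum. Oral gavage of 100 µmol/kg as a suspension in 0.5% methocel with 5% or 50% PEG-400, 2.5 mL/kg, at least 9 mice/group. PBQ 2 mg/kg ip at 1 h after dosing; writhes counted over 5 min, starting 5 min after PBQ. Read-out is % inhibition of writhing vs vehicle; ratio = % inhibition with the test article / % inhibition with diclofenac, both at 100 µmol/kg po.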

Data set [6] in a line: Activity ratio is the percent inhibition of paw volume increase at 100 umol/kg, po to that of diclofenac at 100 umol/kg, po administration. The class given is functional. In outline: as §2
A short description of data set [7]: Activity ratio is the percent inhibition in writhing test at 100 umol/kg, po to that of diclofenac at 100 umol/kg, po administration. The class given is functional. In outline: as §3

As for `CCN(CCCOC(=O)Cc1ccccc1Nc1c(Cl)cccc1Cl)CC1(SN=O)CCCCC1`, in the data set with Mus musculus [1], the Concentration_Plasma is recorded as 4.5 nM ml-1.

The molecule `O=C(Cc1ccccc1Nc1c(Cl)cccc1Cl)OCC1(S)CCCCC1` returned a Gastric lesion score in the data set listed under Rattus norvegicus [2] of 6.7 mm.

In the data set with Mus musculus [3], `O=C([O-])Cc1ccccc1Nc1c(Cl)cccc1Cl.[Na+]` [DICLOFENAC SODIUM] returned a Concentration_Plasma of 23.9 nM ml-1.

For orientation: Inhibition means the share of the control response that was lost under treatment. In the case of `CN(CCCOC(=O)Cc1ccccc1Nc1c(Cl)cccc1Cl)CC1(SN=O)CCCCC1`, the Concentration_Plasma with Mus musculus [1] is given as 7.4 nM ml-1. Moreover, the Inhibition turned out to be 58% in the data set on Rattus norvegicus [4] and 53% in the data set listed under Mus musculus [5]. Also, the Ratio in data set [6] is listed as 1.1; in data set [7], 0.6. This molecule also gave a Gastric lesion score in the data set filed under Rattus norvegicus [2] of 0.7 mm.

For `CN(CCOC(=O)Cc1ccccc1Nc1c(Cl)cccc1Cl)CC1(S)CCCCC1`, the Gastric lesion score in the data set filed under Rattus norvegicus [2] was found to be 10.2 mm.

As for `CN(CCCCOC(=O)Cc1ccccc1Nc1c(Cl)cccc1Cl)CC1(SN=O)CCCCC1`, the Concentration_Plasma in the data set with Mus musculus [1] stood at 5.9 nM ml-1.

As for `CC(C)(COC(=O)Cc1ccccc1Nc1c(Cl)cccc1Cl)SN=O`, the Concentration_Plasma with Mus musculus [1] turned out to be 19.8 nM ml-1. The same molecule came in with an Inhibition in the data set filed under Mus musculus [5] of 32%. Also, in data set [7], the Ratio is 0.4. For the same molecule, the Gastric lesion score in the data set listed under Rattus norvegicus [2] is 0.7 mm.

For `O=NSC1(COC(=O)Cc2ccccc2Nc2c(Cl)cccc2Cl)CCCCC1`, in the data set on Mus musculus [1], the Concentration_Plasma came to 15.3 nM ml-1. The Inhibition in the data set filed under Mus musculus [5] was 58%. Further, in data set [7], the Ratio was found to be 0.7. Besides, the Gastric lesion score in the data set listed under Rattus norvegicus [2] was 2 mm.

As for `CCC(CC)(COC(=O)Cc1ccccc1Nc1c(Cl)cccc1Cl)SN=O`, the Concentration_Plasma with Mus musculus [1] came to 13.4 nM ml-1. The molecule further showed an Inhibition in the data set listed under Mus musculus [5] of 95%. Also, the Ratio in data set [7] stood at 1.1. In the data set filed under Rattus norvegicus [2], this molecule had a Gastric lesion score of 0.4 mm.

As to `CN(CCOC(=O)Cc1ccccc1Nc1c(Cl)cccc1Cl)CC1(SN=O)CCCCC1`, the Concentration_Plasma with Mus musculus [1] was found to be 5.5 nM ml-1. In addition, the Inhibition in the data set with Rattus norvegicus [4] was 55%; in the data set filed under Mus musculus [5], 70%. Also, the Ratio worked out at 1 in data set [6] and 0.8 in data set [7]. The molecule further registered a Gastric lesion score in the data set filed under Rattus norvegicus [2] of 1.1 mM.

For `O=NSC1(CN(CCCOC(=O)Cc2ccccc2Nc2c(Cl)cccc2Cl)Cc2ccccc2)CCCCC1`, the Concentration_Plasma in the data set on Mus musculus [1] was determined as 6.8 nM ml-1.

`CN(CCCCCOC(=O)Cc1ccccc1Nc1c(Cl)cccc1Cl)CC1(SN=O)CCCCC1`: the Concentration_Plasma in the data set on Mus musculus [1] is on record as 2.4 nM ml-1.

Consider `O=C(O)Cc1ccccc1Nc1c(Cl)cccc1Cl` [DICLOFENAC], for which the results for the Inhibition with Rattus norvegicus [4] and in the data set listed under Mus musculus [5] were 53% and 84%, respectively.

`CN(CCCOC(=O)Cc1ccccc1Nc1c(Cl)cccc1Cl)CC1(S)CCCCC1` displayed a Gastric lesion score in the data set filed under Rattus norvegicus [2] of 28.3 mm.
